Measurements from publication PMC9942236 (Science translational medicine, 2023).

Experiments:
HA-Ras cells = assay: Cell viability of transformed astrocytes expressing HRAS G12V; format: cell-based, human; details: read-out: EC50 (cell viability), 1% serum, 96h
Procedure, shortened: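 Human astrocytes immortalized with E6/E7/hTERT and transformed by HRAS G12V expression were treated with test compound in 1% serum for 96 h, then viability was measured. At least three independent biological replicates; experiments repeated at least three times; mean ± SD.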

M120 = assay: Short-term cell viability of recurrent GSC line M120; format: cell-based, human; details: YTX-7739 at 10 μM, TMZ 50–100μM
[1] = tested on: 83 GSC orthotopic brain tumors; assay: Orthotopic 83 GSC mouse model: tumor growth and survival; format: in vivo; details: 83-bearing mice; YTX-7739 30mg/kg, TMZ 10mg/kg, IP
[2] = tested on: MGG8 orthotopic brain tumors; assay: Orthotopic MGG8 GSC mouse model: tumor growth and survival; format: in vivo; details: MGG8-bearing mice; YTX-7739 30 mg/kg, TMZ 5mg/kg, IP
Procedure, shortened: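 Fluc-expressing MGG8 GSCs (1–5 × 10⁴) implanted into left forebrain of male/female athymic nude mice; treatment began once tumors bioluminescence-detected (D-luciferin 150 mg/kg IP). Groups (n=8): vehicle (0.5% methylcellulose + 0.2% Tween80 in saline), test compound 30 mg/kg, TMZ 5 mg/kg (in 5% dextrose), or combination, IP. Tumor growth by bioluminescence; Kaplan-Meier survival, two-sided log-rank test; study ended at six months.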

SMILES | EC50 (HA-Ras cells) | short-term cell viability (M120) | median survival [1] | tumor growth [1] | survival [2] | survival percentage at six months after tumor implantation [2]
Cc1nnc(-c2ccc(N3CCC(Oc4cc(F)ccc4Cl)CC3)nn2)o1 [CAY10566] | 18.6 nM | – | – | – | – | –
Cn1nnc2c(C(N)=O)ncn2c1=O [TMZ, Temozolomide] | – | ineffective | 32 days | initially delayed tumor growth | 106.5 days | 25%
